ChEMBL document CHEMBL1142454, “Synthesis and evaluation of novel 4-amino-4,6-androstadiene-3,17-dione: an analog of formestane” (2008)

Assays:
Assay type in all cases: functional
Parameters in all cases: scale not given: the % may be the effect or the level left
TK-10 = test: Antitumor activity against human TK-10 cells assessed as reduction of cell growth at 10 uM after 48 hrs by SRB assay
Procedure, shortened: (§1)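 NCI-60 one-dose primary screen at 10^-5 M final. Cells grown in RPMI 1640 with 5% FBS and 2 mM L-glutamine, plated at 5000–40,000 cells/well and preincubated 24 h at 37 °C, 5% CO2. Drug stocks in DMSO, diluted in medium with gentamicin. Exposure 48 h, then fixed in situ with TCA (10% final) for 60 min at 4 °C. Stained with 0.4% SRB in 1% acetic acid, bound dye solubilized in 10 mM trizma base, absorbance read at 515 nm. Reported as mean growth percent; negative values indicate cell kill.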

SN12C = test: Antitumor activity against human SN12C cells assessed as reduction of cell growth at 10 uM after 48 hrs by SRB assay
Procedure, shortened: (§2)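 NCI 60-cell-line primary screen, single dose 10^-5 M (final). Cells grown in RPMI 1640 with 5% FBS and 2 mM L-glutamine, seeded at 5000–40,000 cells/well and preincubated 24 h at 37 °C, 5% CO2. Compound is dissolved in DMSO, diluted in medium with gentamicin, and exposed 48 h. Cells are fixed with 10% TCA (final) and stained with 0.4% SRB; absorbance is read at 515 nm. Readout is growth percentage.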

HOP-92 = test: Antitumor activity against human HOP-92 cells assessed as reduction of cell growth at 10 uM after 48 hrs by SRB assay; procedure, shortened: as §2
[1] = Antitumor activity against human Hs 578T cells assessed as reduction of cell growth at 10 uM after 48 hrs by SRB assay; procedure, shortened: as §2
K562 = test: Antitumor activity against human K-562 cells assessed as reduction of cell growth at 10 uM after 48 hrs by SRB assay; procedure, shortened: as §2
KM12 = test: Antitumor activity against human KM12 cells assessed as reduction of cell growth at 10 uM after 48 hrs by SRB assay; procedure, shortened: as §2
CCRF-CEM = test: Antitumor activity against human CCRF-CEM cells assessed as reduction of cell growth at 10 uM after 48 hrs by SRB assay; procedure, shortened: as §2
PC-3 = test: Antitumor activity against human PC-3 cells assessed as reduction of cell growth at 10 uM after 48 hrs by SRB assay; procedure, shortened: as §2
RXF 393 = test: Antitumor activity against human RXF 393 cells assessed as reduction of cell growth at 10 uM after 48 hrs by SRB assay; procedure, shortened: as §2
MCF7 [2] = test: Antitumor activity against human MCF7 cells assessed as reduction of cell growth at 10 uM after 48 hrs by SRB assay; procedure, shortened: as §2
A549 = test: Antitumor activity against human A549/ATCC cells assessed as reduction of cell growth at 10 uM after 48 hrs by SRB assay; procedure, shortened: as §2
A498 = test: Antitumor activity against human A-498 cells assessed as reduction of cell growth at 10 uM after 48 hrs by SRB assay; procedure, shortened: as §2
MOLT-4 = test: Antitumor activity against human MOLT-4 cells assessed as reduction of cell growth at 10 uM after 48 hrs by SRB assay; procedure, shortened: as §2
HOP-62 = test: Antitumor activity against human HOP-62 cells assessed as reduction of cell growth at 10 uM after 48 hrs by SRB assay; procedure, shortened: as §2
SNB-19 = test: Antitumor activity against human SNB-19 cells assessed as reduction of cell growth at 10 uM after 48 hrs by SRB assay; procedure, shortened: as §2
U-251 = test: Antitumor activity against human U251 cells assessed as reduction of cell growth at 10 uM after 48 hrs by SRB assay; procedure, shortened: as §1
DU-145 = test: Antitumor activity against human DU145 cells assessed as reduction of cell growth at 10 uM after 48 hrs by SRB assay; procedure, shortened: as §2
UO-31 = test: Antitumor activity against human UO-31 cells assessed as reduction of cell growth at 10 uM after 48 hrs by SRB assay; procedure, shortened: as §1
OVCAR-8 = test: Antitumor activity against human OVCAR8 cells assessed as reduction of cell growth at 10 uM after 48 hrs by SRB assay; procedure, shortened: as §2
HCC 2998 = test: Antitumor activity against human HCC2998 cells assessed as reduction of cell growth at 10 uM after 48 hrs by SRB assay; procedure, shortened: as §2
[3] = Antitumor activity against human HCT 116 cells assessed as reduction of cell growth at 10 uM after 48 hrs by SRB assay; procedure, shortened: as §2
EKVX = test: Antitumor activity against human EKVX cells assessed as reduction of cell growth at 10 uM after 48 hrs by SRB assay; procedure, shortened: as §2
SR = test: Antitumor activity against human SR cells assessed as reduction of cell growth at 10 uM after 48 hrs by SRB assay; procedure, shortened: as §1
NCI-H522 = test: Antitumor activity against human NCI-H522 cells assessed as reduction of cell growth at 10 uM after 48 hrs by SRB assay; procedure, shortened: as §2
NCI-H23 = test: Antitumor activity against human NCI-H23 cells assessed as reduction of cell growth at 10 uM after 48 hrs by SRB assay; procedure, shortened: as §2
SK-MEL-5 = test: Antitumor activity against human SK-MEL-5 cells assessed as reduction of cell growth at 10 uM after 48 hrs by SRB assay; procedure, shortened: as §2
COLO 205 = test: Antitumor activity against human COLO205 cells assessed as reduction of cell growth at 10 uM after 48 hrs by SRB assay; procedure, shortened: as §2
Malme-3M = test: Antitumor activity against human MALME-3M cells assessed as reduction of cell growth at 10 uM after 48 hrs by SRB assay; procedure, shortened: as §2
NCI-H460 = test: Antitumor activity against human NCI-H460 cells assessed as reduction of cell growth at 10 uM after 48 hrs by SRB assay; procedure, shortened: as §2
MDA-MB-231 = test: Antitumor activity against human MDA-MB-231/ATCC cells assessed as reduction of cell growth at 10 uM after 48 hrs by SRB assay; procedure, shortened: as §2
UACC-62 = test: Antitumor activity against human UACC-62 cells assessed as reduction of cell growth at 10 uM after 48 hrs by SRB assay; procedure, shortened: as §1
SW-620 = test: Antitumor activity against human SW620 cells assessed as reduction of cell growth at 10 uM after 48 hrs by SRB assay; procedure, shortened: as §1
MCF7 [4] = test: Antitumor activity against human doxorubicin-resistant MCF7 cells assessed as reduction of cell growth at 10 uM after 48 hrs by SRB assay; procedure, shortened: as §1
UACC-257 = test: Antitumor activity against human UACC-257 cells assessed as reduction of cell growth at 10 uM after 48 hrs by SRB assay; procedure, shortened: as §1
M14 = test: Antitumor activity against human M14 cells assessed as reduction of cell growth at 10 uM after 48 hrs by SRB assay; procedure, shortened: as §2
IGROV-1 = test: Antitumor activity against human IGROV1 cells assessed as reduction of cell growth at 10 uM after 48 hrs by SRB assay; procedure, shortened: as §2
OVCAR-4 = test: Antitumor activity against human OVCAR4 cells assessed as reduction of cell growth at 10 uM after 48 hrs by SRB assay; procedure, shortened: as §2
LOX IMVI = test: Antitumor activity against human LOXIMVI cells assessed as reduction of cell growth at 10 uM after 48 hrs by SRB assay; procedure, shortened: as §2

Compound | Activity (TK-10) | Activity (SN12C) | Activity (HOP-92) | Activity [1] | Activity (K562) | Activity (KM12) | Activity (CCRF-CEM) | Activity (RXF 393) | Activity (MCF7 [2]) | Activity (A549) | Activity (A498) | Activity (MOLT-4) | Activity (HOP-62) | Activity (SNB-19) | Activity (DU-145) | Activity (UO-31) | Activity (OVCAR-8) | Activity (HCC 2998) | Activity [3] | Activity (EKVX) | also measured
C[C@]12CCC(=O)C(Oc3ccccc3)=C1CC[C@@H]1[C@@H]2CC[C@]2(C)C(=O)CC[C@@H]12 | 122.99% | 90.07% | 87.06% | 103.5% | 86.08% | 115.72% | 90.45% | 107.93% | 103.22% | 100.25% | 103% | 105.63% | 106.47% | 114.92% | 107.32% | 76.98% | 93.48% | 128.78% | 99.87% | 104.06% | Activity (PC-3): 89.25%; Activity (U-251): 91.35%; Activity (SR): 66.91%; Activity (NCI-H522): 87.31%; Activity (NCI-H23): 97.57%; Activity (SK-MEL-5): 94.23%; Activity (COLO 205): 115.44%; Activity (Malme-3M): 120.52%; Activity (NCI-H460): 77.42%; Activity (MDA-MB-231): 109.86%; Activity (UACC-62): 87.46%; Activity (SW-620): 120.45%; Activity (MCF7 [4]): 90.34%; Activity (UACC-257): 108.45%; Activity (M14): 102.62%; Activity (IGROV-1): 55.73%; Activity (OVCAR-4): 100.72%; Activity (LOX IMVI): 101.44%
CCOC1=C2CC[C@@H]3[C@H](CC[C@]4(C)C(=O)CC[C@@H]34)[C@@]2(C)CCC1=O | 100.6% | 110.6% | 92.93% | 118.13% | 94.09% | 123.89% | 91.63% | 117.9% | 108.56% | 97.79% | 105.6% | 98.59% | 103.52% | 112.3% | 123.2% | 85.82% | 98.96% | 125.75% | 103.2% | 111.14% | Activity (PC-3): 96.5%; Activity (SR): 104.9%; Activity (NCI-H522): 91%; Activity (NCI-H23): 101.11%; Activity (SK-MEL-5): 99.39%; Activity (COLO 205): 132.65%; Activity (Malme-3M): 87.47%; Activity (NCI-H460): 83.36%; Activity (MDA-MB-231): 106.73%; Activity (UACC-62): 90.78%; Activity (SW-620): 120.57%; Activity (MCF7 [4]): 97.45%; Activity (UACC-257): 117.1%; Activity (M14): 103.8%; Activity (IGROV-1): 85.75%; Activity (OVCAR-4): 96.98%; Activity (LOX IMVI): 100.3%
C[C@]12CC[C@H]3[C@@H](CCC4=CC(=O)CC[C@@]43CF)[C@@H]1CCC2=O | 114.8% | 113.5% | 113.59% | 127.96% | 93.48% | 117.01% | 88.21% | 67.71% | 130.43% | 99.26% | 111.1% | 106.1% | 123.96% | 109.3% | 116.2% | 87.76% | 94.26% | 139.86% | 110.19% | 94.85% | Activity (U-251): 111.4%; Activity (SR): 118.7%; Activity (NCI-H522): 87.35%; Activity (NCI-H23): 106.48%; Activity (SK-MEL-5): 108.7%; Activity (COLO 205): 134.97%; Activity (Malme-3M): 94.17%; Activity (NCI-H460): 108.88%; Activity (MDA-MB-231): 117.71%; Activity (UACC-62): 114.6%; Activity (SW-620): 125.89%; Activity (MCF7 [4]): 107.98%; Activity (UACC-257): 97.04%; Activity (M14): 102.8%; Activity (IGROV-1): 62.42%; Activity (OVCAR-4): 98.85%; Activity (LOX IMVI): 96.65%
C[C@]12CCC(=O)C(N)=C1C=C[C@@H]1[C@@H]2CC[C@]2(C)C(=O)CC[C@@H]12.Cl | 85.59% | 88.53% | 61.94% | 112.26% | -26.94% | 39.52% | 6.62% | 95.21% | -15.97% | 103.34% | 99.19% | 57.2% | 111.88% | 102.8% | 62.36% | 64.59% | 44.03% | 96.01% | 6.15% | 97.99% | Activity (PC-3): 46.51%; Activity (U-251): 54.19%; Activity (NCI-H522): 76.59%; Activity (NCI-H23): 74.07%; Activity (SK-MEL-5): 69.71%; Activity (COLO 205): 121.26%; Activity (Malme-3M): 70.81%; Activity (NCI-H460): 83.77%; Activity (MDA-MB-231): 100.87%; Activity (UACC-62): 81.02%; Activity (SW-620): 15.36%; Activity (MCF7 [4]): 68.71%; Activity (UACC-257): 86.69%; Activity (M14): 79.51%; Activity (IGROV-1): 49.46%; Activity (OVCAR-4): 61.98%; Activity (LOX IMVI): 60.57%
